Bioassay records deposited in PubChem BioAssay by The Scripps Research Institute Molecular Screening Center.
HTRA1 inhibitor: HTRA1 (human) protease inhibition; Q92743; recombinant HTRA1, FP-rhodamine activity-based probe, fluorescence polarization; inhibition, % at 5.96 µM; hit rate 0.5% among 340,000; AID 504803; in the data active = inhibition above about 36%;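 note: 0% = enzyme with DMSO and 100% = wells lacking enzyme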
pPAFAH FP inh: inhibitors of human plasma PAF acetylhydrolase (pPAFAH); hit rate 1.5% among 330,000; AID 463082; inhibition, % at 3.39 µM; recombinant pPAFAH, FP-rhodamine probe fluorescence polarization;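 active = inhibition above the mean inhibition across the screen plus 3 SD, cut at about 25% in these data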;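 note: inhibitors block binding of the rhodamine activity-based probe so polarization drops; 0% = enzyme with DMSO and 100% = wells lacking pPAFAH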
PAFAH1B2 inh: PAFAH1B2 (human) inhibition | inhibition, % at 3.39 µM | AID 492953 | hit rate 1.2% among 340,000 | recombinant PAFAH1B2, FP-rhodamine activity probe, fluorescence polarization;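 active = inhibition above the mean of all tested compounds plus 3 SD, cut at about 24% in these data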;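 note: 0% = enzyme with DMSO and 100% = wells lacking PAFAH1B2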
Target sequence (P68402 whole entry, looked up): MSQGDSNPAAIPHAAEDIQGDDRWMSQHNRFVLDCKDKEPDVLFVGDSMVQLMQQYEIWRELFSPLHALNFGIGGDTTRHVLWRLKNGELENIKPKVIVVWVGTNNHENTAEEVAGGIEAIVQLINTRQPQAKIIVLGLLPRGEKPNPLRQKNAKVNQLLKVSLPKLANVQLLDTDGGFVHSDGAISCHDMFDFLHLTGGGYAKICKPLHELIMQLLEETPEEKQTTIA
PAFAH1B3 FP inh: PAFAH1B3 (human) inhibition | Q15102 | recombinant PAFAH1B3, FP-rhodamine probe, fluorescence polarization | hit rate 0.28% among 340,000 | inhibition, % at 3.39 µM;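 active = inhibition above the screen-wide average of all tested compounds plus 3 SD, cut at about 25% in these data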;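 note: 0% = enzyme with DMSO only and 100% = wells lacking PAFAH1B3 protein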
mABHD4 FP: inhibitors of mouse ABHD4; purified mABHD4, FP-Rh probe fluorescence polarization; inhibition, % at 8.92 µM; hit rate 0.54% among 370,000; AID 720543;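 active = inhibition exceeding the mean over every tested compound plus 3 SD, cut at about 30% in these data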;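 note: 0% = plate median of compound wells and 100% = S159A mutant with DMSO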
Target sequence (Q8VD66 whole entry, looked up): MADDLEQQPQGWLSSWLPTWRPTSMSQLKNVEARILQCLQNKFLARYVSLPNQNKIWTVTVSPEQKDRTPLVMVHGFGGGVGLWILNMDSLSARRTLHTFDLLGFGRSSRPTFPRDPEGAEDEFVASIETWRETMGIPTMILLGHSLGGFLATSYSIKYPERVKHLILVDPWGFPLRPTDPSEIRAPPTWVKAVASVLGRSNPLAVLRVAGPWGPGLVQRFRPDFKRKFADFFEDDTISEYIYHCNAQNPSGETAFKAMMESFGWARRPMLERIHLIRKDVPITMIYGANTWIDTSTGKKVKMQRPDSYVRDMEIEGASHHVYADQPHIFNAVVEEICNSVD
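Assay system: wild-type mouse ABHD4 protein; compound: single nominal dose of 8.92 µM, 0.89% DMSO final; schedule: 45 min + 60 min at 25 °C; measured by: FP readout, ex 525 nm / em 598 nm; evaluation: % inhibition of FP-Rh probe binding versus controls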
PAFAH2 FP inh: inhibitors of human PAFAH2 | recombinant PAFAH2, FP-rhodamine activity probe, fluorescence polarization | inhibition, % at 3.39 µM | hit rate 0.99% among 340,000;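 active = inhibition above the mean over all tested compounds plus 3 SD, cut at about 30% in these data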;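 note: inhibitors block probe labeling of enzyme so polarization drops; 0% = enzyme with DMSO and 100% = wells lacking PAFAH2 protein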
ABHD4 confirm: confirmation of mouse ABHD4 inhibitors. shares compounds with mABHD4 FP. purified mABHD4, FP-Rh probe fluorescence polarization. inhibition, % at 8.92 µM. hit rate 55% among 1,800. AID 720658;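 active = mean inhibition across replicates above the hit cutoff set in the primary screen, cut at about 30% in these data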;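 note: 0% = wild-type ABHD4 with DMSO and 100% = catalytically dead S159A mutant with DMSO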
Starred values were filed as active, the others as inactive; nt = not tested or not shown. Most compounds without a hit are left out; they make up all but 2.8% or so of the library.

SMILES	HTRA1 inhibitor	pPAFAH FP inh	PAFAH1B2 inh	PAFAH1B3 FP inh	mABHD4 FP	PAFAH2 FP inh	ABHD4 confirm
C=CCN1C(=O)C(Cc2ccc(Br)cc2)S/C1=N\N=C\c1ccco1 (stereo unspecified)	-10	-1	0	6	-5	5	nt
COC(=O)[C@]12C[C@H](CC(=O)NCCCN3CCCC3=O)C(=O)N(CCC3=CCCCC3)C1=C[C@H](C1CCCC1)O[C@@H]2C	nt	nt	nt	nt	2	nt	nt
CC(C)(C)c1ccc(C(=O)N/C(=C\c2cccc([N+](=O)[O-])c2)C(=O)Nc2cccc(C(=O)O)c2)cc1	-27	14	11	12	33*	4	31*
Cc1occc1C(=O)N/N=C/c1c(O)ccc2ccccc12	27	13	9	24	12	18	nt
CCOc1cc(C(=O)OC(C)C(=O)Nc2ncc(Cl)cc2Cl)ccc1OCC(=O)N1CCOCC1 (stereo unspecified)	5	-1	2	5	2	11	nt
CC1(C)CC(=O)C2=C(C1)NC1=C(C(=O)c3ccccc31)C2c1ccccc1 (stereo unspecified)	32	13	3	5	51*	10	47*
CCOC(=O)c1c(CSc2ccsc2)n(C)c2cc(Br)c(O)c(CN(C)C)c12	-5	3	5	-2	30*	-1	2
O=C(NCCc1cccc(F)c1)c1cc2ccccn2n1	nt	nt	nt	nt	-4	nt	nt
c1ccc(-c2sc3ccccc3c2-c2ccc(OCCN3CCCC3)cc2)cc1	-27	7	-7	5	31*	-1	28
Cc1ccc(NC(=O)COC(=O)Cc2csc(-c3ccc(Cl)cc3)n2)cc1C	-6	11	8	-2	3	7	nt
CN(C)S(=O)(=O)c1cccc(NC(=S)N/N=C/c2cccc(O)c2)c1	-3	2	0	5	-12	4	nt
CC[C@@H](C)[C@@H]1CN([C@@H](CN2CCC[C@H]2CN2C(N)=NC[C@H]2CC(C)C)C(C)C)C(=N)N1CCc1ccc(Cl)c(Cl)c1	9	-3	2	5	35*	10	46*
CN1c2ccccc2C(C)(C)C12C=Nc1c(ccc3ccccc13)O2 (stereo unspecified)	20	7	0	13	6	0	nt
CC1CCCC(NC(=O)COC(=O)COc2ccc(Br)cc2)C1C (stereo unspecified)	5	16	18	4	-2	-4	nt
CNC(=S)N/N=C/c1cc(Br)cc(Br)c1O	34	4	13	14	31*	28	27
COC(=O)C(C(=O)OC)C1OC23CN(S(=O)(=O)c4ccc(C)cc4)C=CC2(C)C3c2ccccc21 (stereo unspecified)	nt	nt	nt	nt	-7	nt	nt
Cc1cc(O)c(-c2cc(O)c(C)cc2O)cc1O	9	4	0	8	32*	6	26
O=[N+]([O-])c1c(Nc2ccccc2O)cc(Cl)c2nonc12	29	nt	6	9	33*	7	49*
CC1=C([N+](=O)[O-])C(c2ccccc2)C2=C(N1)c1ccccc1C2=O (stereo unspecified)	21	15	0	5	19	8	nt
Cc1ccc(-n2nc(C)c3c2OC(N)=C(C#N)C3c2ccc(F)cc2)cc1 (stereo unspecified)	24	10	2	3	37*	4	10
Cc1nc(N)nc(N)c1Oc1ccc(Cl)cc1	-3	nt	7	4	-1	-1	nt
COC(=O)[C@@]12CCCCC3=C1N(CCC3)C(=O)[C@H]2CC(=O)N1CCN(C(=O)C2CC2)CC1	nt	nt	nt	nt	2	nt	nt
O=C(O)c1cccc(Nc2nc(-c3cc4ccccc4oc3=O)cs2)c1	1	nt	3	11	30*	20	49*
C/C(=N\Nc1ccc(Cl)c(C(=O)O)c1)c1ccc[nH]1	17	33*	4	17	35*	13	50*
C[N+]1=C(N)NC2=C3CCCCC3n3c(=O)n(-c4ccccc4)c(=O)n3C2C1 (stereo unspecified)	nt	nt	nt	nt	4	nt	nt
SMILES	HTRA1 inhibitor	pPAFAH FP inh	PAFAH1B2 inh	PAFAH1B3 FP inh	mABHD4 FP	PAFAH2 FP inh	ABHD4 confirm
Cc1ccccc1CSc1nnc(NC(=O)C2COc3ccccc3O2)s1 (stereo unspecified)	-5	2	5	1	-7	6	nt
O=C(CSc1nnc(COc2ccc(Cl)cc2)n1Cc1ccco1)Nc1cccc2ccccc12	nt	nt	nt	nt	-21	nt	nt
Cc1ccc(N=Cc2ccc(N(C)C)cc2)cc1	-2	3	6	6	-7	-1	nt
COCCNc1cc(N)c([N+](=O)[O-])cc1[N+](=O)[O-]	-1	-5	1	7	1	6	nt
COc1ccc(-n2c(SCC(=O)Nc3ccc(S(=O)(=O)Nc4nccs4)cc3)nnc2-c2cccs2)cc1	nt	nt	nt	nt	-27	nt	nt
O=S1(=O)c2ccc(N3CC[C@H](O)C3)cc2O[C@@H]2CCN1C2	nt	nt	nt	nt	-4	nt	nt
CN(C)c1ccc(NC(=O)Nc2ccc3c(c2)c(=O)n(C)n3Cc2ccc(Cl)cc2)cc1	nt	nt	nt	nt	43*	nt	26
CCOC(=O)c1c(CSc2ccc(C)cc2)n(C)c2cc(Br)c(O)c(CN(C)C)c12	-2	6	17	12	40*	8	23
NNc1nc2c(F)cccc2s1	24	3	3	2	77*	0	32*
COC(=O)C1=C(C)N(Cc2ccccc2C(F)(F)F)C(=NCc2ccc(OC)cc2)NC1c1cccc(F)c1 (stereo unspecified)	nt	nt	nt	nt	42*	nt	66*
CN(C)c1ccc(C=Nc2ccc(N(C)C)cc2)cc1	35	19	6	5	37*	0	22
O=C1SC(SCc2ccccc2)=N/C1=C\c1ccco1	-5	33*	7	-5	30*	20	4
C=CCN1C(=O)[C@H](CC(=O)N2CCN(C(=O)C3CC3)CC2)[C@@]2(C(=O)OCC)CCCC=C12	nt	nt	nt	nt	4	nt	nt
CCCCn1c(N)c(N(CCOC)C(=O)C2CCN(C(=O)c3ccc(F)cc3)CC2)c(=O)[nH]c1=O	-2	-2	0	3	31*	4	4
O=C(CCc1ccccc1)N[C@H]1[C@H](OCc2ccccc2)CCC[C@@]12C(=O)N(Cc1ccccc1)c1ccc(-c3cnccn3)cc12	nt	nt	nt	nt	-16	nt	nt
CNC[C@H](CC1CCCCC1)NC[C@H](Cc1ccccc1)NCCC12CC3CC(CC(C3)C1)C2	-5	-2	0	16	48*	-3	75*
NNc1nc2c(F)cc(F)cc2s1	13	14	2	8	45*	6	9
Cc1cccc(N2C(=O)SC(N(C)c3ccccc3)C2=O)c1 (stereo unspecified)	-12	-9	4	-3	64*	5	-9
CCCCOCCCNC(=O)C[C@@H]1C(=O)N2CCCC3=C2[C@@]1(C(=O)OCC)CCC3	nt	nt	nt	nt	0	nt	nt
O=C(Nc1cc(S(=O)(=O)N2CCCC2)ccc1Cl)C1=COCCO1	2	8	4	2	-2	-5	nt
CC(=O)Nc1c(-c2ccc(C(F)(F)F)cc2)nc2ncccn12	nt	nt	nt	nt	17	nt	nt
O=C(Nc1ccccc1Cl)NN1CCCCCC1	-15	nt	2	11	48*	5	52*
